tolC growth inh = growth inhibitors of E. coli BW25113 tolC mutant | OD615 | growth inhibition, % at 10 µM (by protocol) | hit rate 2.2% among 65,000;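 active means growth inhibition at or above a cutoff equal to the mean over every tested compound plus 3 SD, cut at about 60% in these data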;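 further: growth measured after 20 h incubation at 37 °C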
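Test system – E. coli BW25113 ΔtolC::kan, tolC deletion mutant strain · Detection – OD at 615 nm · Buffer or medium – LB with kanamycin 50 µg/mL · Times – 20 h compound exposure of bacteria at 37 °C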
Ecoli WT expand = growth inhibitors of E. coli BW25113 wild type | OD600 absorbance | growth inhibition, % at 100 µM | hit rate 0.15% among 98,000 | AID 710;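 active means growth inhibition above about 50% at one test dose, limit read from the data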;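 further: growth measured after 20 h incubation at 37 °C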
PostGolgi ctrl = yeast control strain growth, post-Golgi counter-screen; AID 738; inhibition, % at 10 µM; efflux-deficient yeast background strain, growth absorbance A615, 16 h; hit rate 5% among 98,000
PostGolgi yeast = growth inhibition of a yeast mutant, post-Golgi transport screen; post-Golgi transport phenotypic cell assay; hit rate 0.9% among 98,000; inhibition, % at 10 µM;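 further: yeast cells grown in 1536-well plates; yeast grown about 18 h at 30C before absorbance read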
* marks the source's active call; other numbers are inactive results; x = no result given. Compounds with a hit are over-represented: about 6.3% of the library has one in this group of screens. Unless noted, no stated cut-off is given here; in the data, active means inhibition above about 30%; inactive means the rest.

SMILES	tolC growth inh	Ecoli WT expand	PostGolgi ctrl	PostGolgi yeast
N#CC1=C(SCC(=O)NC2CC2)NC(=O)C(C#N)C12CCCCC2 (stereo unspecified)	7	1	4	2
CCCc1nc(-c2cc3ccc(C)cc3[nH]c2=O)no1	-2	-14	0	2
Cc1ccc(N(CC(O)CON=C2c3ccccc3-c3ccccc32)S(C)(=O)=O)cc1 (stereo unspecified)	x	-7	67*	-3
COc1ccc2[nH]c3c(=O)n(CCCCC(=O)N4CCC(C(N)=O)CC4)c(=S)[nH]c3c2c1	100*	5	8	-3
C=C(C)C1CC=C(CN2CC(C)OC(C)C2)CC1 (stereo unspecified)	x	1	17	95*
Cc1c(C(=O)OCC(=O)N2CC(=O)Nc3ccccc32)oc2ccc(Br)cc12	x	-2	2	4
Cc1ccc(-c2nc3ncccc3o2)cc1NC(=O)c1cc2ccccc2o1	5	-8	8	-2
CC1=C(C(=O)OC2CCCCCCC2)C(c2cc3c(cc2Br)OCO3)CC(=O)N1 (stereo unspecified)	x	2	43*	5
O=C(C1CCCN(S(=O)(=O)c2cccnc2)C1)N1CCn2c1nc1ccccc12 (stereo unspecified)	2	-2	7	0
CCN(Cc1ccccc1)C(=O)CSc1nc(C)cc(C)c1C#N	29	-6	35*	10
COc1ccc(C(=O)N2CCN(c3nc4cc(C)ccc4cc3C#N)CC2)c(OC)c1	15	-11	25	0
Cn1ccnc1C(O)(c1nnc(-c2ccccc2)o1)C(F)(F)F (stereo unspecified)	2	2	-2	12
c1ccc2oc(SCc3nc4ccccc4s3)nc2c1	61*	-4	-2	15
Cc1ccc2c(CC(=O)OCc3nc(N)nc(Nc4ccccc4C)n3)coc2c1	72*	3	36*	6
O=C(Nc1ccc(S(=O)(=O)N2CCCCC2)cc1)c1ccc(CN2CCc3ccccc3C2)cc1	x	-10	54*	-2
CCOC(=O)c1c(NC(=O)CSc2nnnn2C)sc(C)c1-c1ccc(C)cc1	41	-20	27	10
CCOC(=O)c1c(NC(=O)C(F)(OC)C(F)(F)F)sc(C(=O)N2CCCCC2)c1C (stereo unspecified)	78*	-9	12	-14
CCOC(=O)N1CCN(CC(O)COc2ccccc2C(C)CC)CC1 (stereo unspecified)	-7	2	26	50*
CCOC(=O)CSc1nnc(SCCN2C(=O)c3ccccc3C2=O)s1	x	3	11	-4
O=C(NCCN1CCN(c2cccc(Cl)c2)CC1)c1cccn2c(=O)c3ccccc3nc12	10	x	x	x
COc1cc(/C=C2\SC(=S)N(Nc3ncc(C(F)(F)F)cc3Cl)C2=O)ccc1O	x	-13	13	8
Cc1ccc(-n2nnnc2C(Cl)(Cl)c2nnnn2-c2ccc(C)cc2)cc1	x	-2	100*	108*
CCCn1nnc(NC(=O)COc2ccc(Cl)cc2)n1	-4	23	6	9
O=S(=O)(NCC(c1cccnc1)N1CCN(c2ccccc2)CC1)c1cc(F)ccc1F (stereo unspecified)	9	7	75*	95*
COC(=O)c1cn(Nc2ncc(C(F)(F)F)cc2Cl)c(=O)c2ccccc12	x	2	40*	-5
SMILES	tolC growth inh	Ecoli WT expand	PostGolgi ctrl	PostGolgi yeast
Cc1ccc(N(Cc2ccc([N+](=O)[O-])cc2)C(=O)c2ccco2)cc1	x	-12	35*	12
COc1ccc(S(=O)(=O)n2cnc3cc(C)c(C)cc32)cc1C	77*	-1	14	1
Cc1ccccc1SCc1noc(C(=O)NC(C)C)c1C(=O)O	x	1	-7	7
CCCCn1c(SCC(N)=O)nc2ccc(N3CCOCC3)cc2c1=O	x	2	35*	-9
COc1ccc(CNc2nc(-c3cccnc3)nn2C(=O)c2cccs2)cc1	48	-24	40*	-3
CC1CC2=C(NC(=S)NC2c2ccc(F)cc2)/C(=C/c2ccc(F)cc2)C1 (stereo unspecified)	x	-8	39*	-2
CCOC(=O)NC(Nc1ccc(S(N)(=O)=O)cc1)(C(=O)OCC)C(F)(F)F (stereo unspecified)	-6	1	0	32*
O=[N+]([O-])c1ccc(NCCCNS(=O)(=O)c2ccc(Cl)cc2)c(Cl)c1	x	-3	72*	36*
O=C(Nc1nnc(-c2ccc3c(c2)CCCC3)o1)c1ccccc1Cl	98*	6	28	88*
COc1ccc(O)c(-c2[nH]ncc2C(=O)c2ccccc2)c1	4	-7	-7	7
N#Cc1c(Sc2ncc(C(F)(F)F)cc2Cl)nsc1C/C=N\OCc1c(F)cccc1Cl	x	-7	4	-7
CCOC(=O)C1CCCN(S(=O)(=O)c2cc(OCC(N)=O)c(C)cc2Cl)C1 (stereo unspecified)	17	-2	33*	-1
COc1cc(C2C(C#N)=C(N)OC3=C2C(=O)CC(C)(C)C3)ccc1OC(=O)N1CCOCC1 (stereo unspecified)	-8	2	33*	0
CCC(CC)C(=O)NCCc1cc2ccc(OC)cc2[nH]c1=O	-13	-6	6	-2
CC(C)(C)NC(=O)c1cnn(-c2ccccc2)c1NC(=O)c1ccccc1	x	-2	6	-2
Cc1onc(-c2ccccc2)c1C(=O)Nc1sc2c(c1C(N)=O)CCC2	16	-4	37*	-3
CCn1cnc2sc(C(=O)N(Cc3ccc(N(C)C)cc3)Cc3ccco3)c(C)c2c1=O	5	-8	39*	12
CC(C)Cn1c(=O)c2c(nc3n2CCCN3CCc2ccccc2)n(C)c1=O	46	3	9	-6
Cc1cccc(-n2c(N)c(C(=O)NCCN3CCOCC3)c3nc4ccccc4nc32)c1	10	-4	-2	30*
O=C(NC1CCCCCC1)c1cccc(N2CCCC2=O)c1	-15	4	13	-1
COc1ccccc1-c1nnc(NC(=O)C(C)SC2=NCCS2)s1 (stereo unspecified)	11	-9	38*	11
CCOC(=O)c1sc(C)c2c1NC(C)(c1ccccc1)NC2=O (stereo unspecified)	x	4	22	2
CC1=CC(C)(C)N2C(=O)C3(SCC(=O)N3c3ccc(F)cc3)c3cc(C)cc1c32 (stereo unspecified)	x	1	50*	4
O=S(=O)(Nc1ccc2c(c1)oc1ccccc12)N1CCCC1	4	-6	47*	-13
COc1ccc(Nc2nc(Nc3ccc(OC)cc3)nc(SC3=NCCS3)n2)cc1	x	-21	18	16
SMILES	tolC growth inh	Ecoli WT expand	PostGolgi ctrl	PostGolgi yeast
OC1CN=C2C=CC=CN2C1 (stereo unspecified)	-9	-2	3	7
O=S(=O)(c1ccc(Cl)cc1)c1snnc1-c1ccccc1	x	2	34*	6
c1ccc(COc2ccc(OCCn3cncn3)cc2)cc1	1	7	3	-1
CCn1nnnc1SCC(=O)Nc1cc(OC)cc(OC)c1	-19	-1	4	-7
Cc1cc2n(n1)C(c1c[nH]c3ccccc13)Nc1ccccc1-2 (stereo unspecified)	32	11	55*	11
COC(=O)C1CSC(C(=O)OC)N1C(=O)Nc1ccc(Cl)cc1 (stereo unspecified)	x	2	-1	1
O=C(Cn1c2c(c(-c3ccccc3)cc1=O)CCCC2)N1CCCCCC1	100*	x	x	x
O=S(=O)(c1ccc2c(c1)OCCO2)N1CCN(Cc2ccc3c(c2)OCO3)CC1	6	-8	31*	0
